# Measurements taken from ChEMBL document CHEMBL4219167, “Disulfiram-based disulfides as narrow-spectrum antibacterial agents” (Bioorg Med Chem Lett, 2018).
# How the values were obtained:
# Staphylococcus aureus [1] = experiment: Antibacterial activity against methicillin-resistant Staphylococcus aureus COL after 20 hrs by broth microdilution assay; format: functional
# Staphylococcus aureus [2] = experiment: Antibacterial activity against vancomycin-intermediate resistant Staphylococcus aureus AR-217 after 20 hrs by broth microdilution assay; format: functional; conditions: AR-217, 20 h
# Staphylococcus aureus [3] = experiment: Antibacterial activity against vancomycin-resistant Staphylococcus aureus HIP14300 after 20 hrs by broth microdilution assay; format: functional; conditions: HIP14300, 20 h
# [4] = tested on: Staphylococcus epidermidis; experiment: Antibacterial activity against vancomycin-intermediate resistant Staphylococcus epidermidis NRS6 after 20 hrs by broth microdilution assay; format: functional; conditions: NRS6, 20 h
# Streptococcus pyogenes = experiment: Antibacterial activity against Streptococcus pyogenes H293 after 20 hrs by broth microdilution assay; format: functional; conditions: H293, 20 h
# Streptococcus agalactiae = experiment: Antibacterial activity against Streptococcus agalactiae SGBS005 after 20 hrs by broth microdilution assay; format: functional; conditions: SGBS005, 20 h
# Streptococcus pneumoniae = experiment: Antibacterial activity against Streptococcus pneumoniae TCH8431 after 20 hrs by broth microdilution assay; format: functional; conditions: TCH8431, 20 h
# Enterococcus faecium = experiment: Antibacterial activity against vancomycin-resistant Enterococcus faecium ATCC 700221 after 20 hrs by broth microdilution assay; format: functional; conditions: ATCC 700221, 20 h
# How it was run: (§1)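 Brain heart infusion broth at 37°C; E. faecium under 5% CO2. Cells at 0.5 McFarland are diluted 1:100 and exposed to serial dilutions (DMSO stocks 1 mM or 1 mg/mL; controls in water).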
# Bacillus anthracis [5] = experiment: Antibacterial activity against Bacillus anthracis Ames 35 after 20 hrs by broth microdilution assay; format: functional; conditions: Ames 35, 20 h
# Bacillus anthracis [6] = experiment: Antibacterial activity against Bacillus anthracis Sterne 34F2 after 20 hrs by broth microdilution assay; format: functional; conditions: Sterne 34F2, 20 h
# Bacillus anthracis [7] = experiment: Antibacterial activity against Bacillus anthracis UM23-1 after 20 hrs by broth microdilution assay; format: functional; conditions: UM23-1, 20 h
# Bacillus anthracis [8] = experiment: Antibacterial activity against Bacillus anthracis Weybridge after 20 hrs by broth microdilution assay; format: functional
# Francisella tularensis = experiment: Antibacterial activity against Francisella tularensis Utah 112 after 20 hrs by broth microdilution assay; format: functional; conditions: Utah 112, 20 h
# Yersinia pestis [9] = experiment: Antibacterial activity against Yersinia pestis Kim D2 after 20 hrs by broth microdilution assay; format: functional; conditions: Kim D2, 20 h
# Yersinia pestis [10] = experiment: Antibacterial activity against Yersinia pestis Kuma D7 after 20 hrs by broth microdilution assay; format: functional; conditions: Kuma D7, 20 h
# Bacillus cereus = experiment: Antibacterial activity against Bacillus cereus Gibson 971 after 20 hrs by broth microdilution assay; format: functional; conditions: Gibson 971, 20 h
# Corynebacterium striatum = experiment: Antibacterial activity against Corynebacterium striatum FS-1 after 20 hrs by broth microdilution assay; format: functional; conditions: FS-1, 20 h
# Listeria monocytogenes = experiment: Antibacterial activity against Listeria monocytogenes Gibson after 20 hrs by broth microdilution assay; format: functional; how it was run: as §1
# Micrococcus luteus = experiment: Antibacterial activity against Micrococcus luteus SK58 after 20 hrs by broth microdilution assay; format: functional; conditions: SK58, 20 h
# Rhodococcus erythropolis = experiment: Antibacterial activity against Rhodococcus erythropolis SK121 after 20 hrs by broth microdilution assay; format: functional; conditions: SK121, 20 h
# How it was run: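 R. erythropolis grown in brain heart infusion broth at 30°C. A 0.5 McFarland suspension diluted 1:100 is treated with serial dilutions from 1 mM or 1 mg/mL DMSO stocks; control antibiotics are in water.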
# Acinetobacter baumannii = experiment: Antibacterial activity against Acinetobacter baumannii AB5075 after 20 hrs by broth microdilution assay; format: functional; conditions: AB5075, 20 h
# Brucella neotomae = experiment: Antibacterial activity against Brucella neotomae 5K33 after 20 hrs by broth microdilution assay; format: functional; conditions: 5K33, 20 h
# Burkholderia multivorans = experiment: Antibacterial activity against Burkholderia multivorans CF2 after 20 hrs by broth microdilution assay; format: functional; conditions: CF2, 20 h
# How it was run: (§2)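 Medium is tryptic soy broth, 37°C. Overnight culture is adjusted to 0.5 McFarland, diluted 1:100 and exposed to serial dilutions (test agents from 1 mM or 1 mg/mL DMSO stocks; control antibiotics in water). Incubation lasts 20 h. MIC is the lowest concentration with no visible growth.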
# Burkholderia cepacia = experiment: Antibacterial activity against Burkholderia cepacia UCB 717 after 20 hrs by broth microdilution assay; format: functional; conditions: UCB 717, 20 h; how it was run: as §2
# Citrobacter freundii = experiment: Antibacterial activity against Citrobacter freundii 4_7_47CFAA after 20 hrs by broth microdilution assay; format: functional
# How it was run: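 Brucella broth, 37°C, 5% CO2. Inoculum is 0.5 McFarland diluted 1:100, with serial drug dilutions from DMSO stocks (1 mM or 1 mg/mL) and control antibiotics in water.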
# Escherichia coli = experiment: Antibacterial activity against Escherichia coli DC10B after 20 hrs by broth microdilution assay; format: functional; how it was run: as §2
# Klebsiella pneumoniae = experiment: Antibacterial activity against Klebsiella pneumoniae 700603 after 20 hrs by broth microdilution assay; format: functional; conditions: Klebsiella pneumoniae, 700603, 20 h; how it was run: as §2
# Proteus mirabilis = experiment: Antibacterial activity against Proteus mirabilis HM-752 after 20 hrs by broth microdilution assay; format: functional; conditions: HM-752, 20 h; how it was run: as §2
# Pseudomonas aeruginosa = experiment: Antibacterial activity against Pseudomonas aeruginosa ATCC 15442 after 20 hrs by broth microdilution assay; format: functional; conditions: ATCC 15442, 20 h; how it was run: as §2
# Salmonella typhi = experiment: Antibacterial activity against Salmonella typhi Ty2 after 20 hrs by Todd Hewitt broth broth microdilution method; format: functional, Salmonella enterica subsp. enterica serovar Typhi str. Ty2; conditions: Salmonella enterica
# Yersinia enterocolitica = experiment: Antibacterial activity against Yersinia enterocolitica WA-314 after 20 hrs by broth microdilution assay; format: functional; conditions: WA-314, 20 h
# How it was run: (§3)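 Yersinia cultured in tryptic soy broth at 28°C. A 0.5 McFarland suspension diluted 1:100 receives serial dilutions of agents from 1 mM or 1 mg/mL DMSO stocks; control antibiotics are in water.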
# Shigella dysenteriae = experiment: Antibacterial activity against Shigella dysenteriae Newcastle 1934 after 20 hrs by broth microdilution assay; format: functional; conditions: Newcastle 1934, 20 h; how it was run: as §2
# Vibrio cholerae = experiment: Antibacterial activity against Vibrio cholerae TS D4 after 20 hrs by Todd Hewitt broth broth microdilution method; format: functional; conditions: TS D4, 20 h
# [11] = tested on: Yersinia pseudotuberculosis; experiment: Antibacterial activity against Yersinia pseudotuberculosis P61 after 20 hrs by broth microdilution assay; format: functional; conditions: P61, 20 h; how it was run: as §3
# HepG2 = experiment: Cytotoxicity against human HepG2 cells assessed as reduction in cell viability after 72 hrs by MTT assay; format: cell-based; conditions: HepG2, 72 h
# Staphylococcus aureus [12] = experiment: Synergistic antibacterial activity against vancomycin-intermediate resistant Staphylococcus aureus AR-217 assessed as vancomycin MIC after 20 hrs by checkerboard microdilution assay; format: functional; conditions: AR-217, 20 h
# Staphylococcus aureus [13] = experiment: Synergistic antibacterial activity against vancomycin-resistant Staphylococcus aureus HIP14300 assessed as vancomycin MIC after 20 hrs by checkerboard microdilution assay; format: functional; conditions: HIP14300, 20 h
# Staphylococcus aureus [14] = experiment: Synergistic antibacterial activity against vancomycin-resistant Staphylococcus aureus HIP14300 after 20 hrs in presence of vancomycin by checkerboard microdilution assay; format: functional; conditions: HIP14300, 20 h
# [15] = tested on: Staphylococcus epidermidis; experiment: Synergistic antibacterial activity against vancomycin-intermediate resistant Staphylococcus epidermidis NRS53 assessed as vancomycin MIC after 20 hrs by checkerboard microdilution assay; format: functional; conditions: NRS53, 20 h
# [16] = tested on: Staphylococcus epidermidis; experiment: Synergistic antibacterial activity against vancomycin-intermediate resistant Staphylococcus epidermidis NRS53 after 20 hrs in presence of vancomycin by checkerboard microdilution assay; format: functional; conditions: NRS53, 20 h
# [17] = tested on: Staphylococcus epidermidis; experiment: Antibacterial activity against vancomycin-intermediate resistant Staphylococcus epidermidis NRS53 after 20 hrs by broth microdilution assay; format: functional; conditions: NRS53, 20 h
# Staphylococcus aureus [18] = experiment: Antibacterial activity against methicillin-resistant Staphylococcus aureus; format: functional
Compound,MIC (Staphylococcus aureus [1]) [µM],MIC (Staphylococcus aureus [2]) [µM],MIC (Staphylococcus aureus [3]) [µM],MIC [4] [µM],MIC (Streptococcus pyogenes) [µM],MIC (Streptococcus agalactiae) [µM],MIC (Streptococcus pneumoniae) [µM],MIC (Enterococcus faecium) [µM],MIC (Francisella tularensis) [µM],MIC (Yersinia pestis [9]) [µM],MIC (Yersinia pestis [10]) [µM],MIC (Bacillus cereus) [µM],MIC (Corynebacterium striatum) [µM],MIC (Listeria monocytogenes) [µM],MIC (Micrococcus luteus) [µM],MIC (Rhodococcus erythropolis) [µM],MIC (Acinetobacter baumannii) [µM],MIC (Brucella neotomae) [µM],MIC (Burkholderia multivorans) [µM],MIC (Burkholderia cepacia) [µM],other results
CCCSSC(=S)N(CC)CC,16,8,16,32,32,> 32,> 32,> 32,32,16,32,1,> 32,16,16,16,> 32,> 32,32,> 32,MIC (Bacillus anthracis [5]): 4 µM; MIC (Bacillus anthracis [6]): 4 µM; MIC (Bacillus anthracis [7]): 4 µM; MIC (Bacillus anthracis [8]): 4 µM; MIC (Citrobacter freundii): > 32 µM; MIC (Escherichia coli): > 32 µM; MIC (Klebsiella pneumoniae): > 32 µM; MIC (Proteus mirabilis): > 32 µM; MIC (Pseudomonas aeruginosa): > 32 µM; MIC (Salmonella typhi): > 32 µM; MIC (Yersinia enterocolitica): > 32 µM; MIC (Shigella dysenteriae): > 32 µM; MIC (Vibrio cholerae): 32 µM; MIC [11]: > 32 µM; IC50 (HepG2): 51 µM
CCN(CC)C(=S)SSC(=S)N(CC)CC,32,8,32,32,16,> 32,> 32,> 32,32,32,32,4,> 32,> 32,32,16,> 32,> 32,32,> 32,MIC (Citrobacter freundii): > 32 µM; MIC (Escherichia coli): > 32 µM; MIC (Klebsiella pneumoniae): > 32 µM; MIC (Proteus mirabilis): > 32 µM; MIC (Pseudomonas aeruginosa): > 32 µM; MIC (Yersinia enterocolitica): > 32 µM; MIC (Shigella dysenteriae): > 32 µM; MIC (Vibrio cholerae): > 32 µM; MIC [11]: > 32 µM; MIC (Staphylococcus aureus [12]): 2 µg/mL; MIC (Staphylococcus aureus [13]): 8 µg/mL; MIC (Staphylococcus aureus [14]): 2 µg/mL; MIC [15]: 4 µg/mL; MIC [16]: 2 µg/mL; MIC [17]: 4 µg/mL; IC50 (HepG2): 38 µM; MIC (Staphylococcus aureus [18]): 4 to 32 µg/mL
